core dimer inh: HCV core protein dimerization inhibition. TR-FRET GST/Flag-core106 dimerization, 1536-well. inhibition, % at 5 µM. hit rate 0.33% among 300,000. AID 1899;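 active means inhibition above the mean of all tested compounds plus 3 SD, set per screening campaign, cut at about 45% in these data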
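Assay system: tagged HCV core106 pair (GST and Flag); medium: KF-containing HEPES buffer, pH 7.45, DTT, CHAPS, BSA; also added: Eu donor and XL665 acceptor anti-tag antibodies; dosing: 5 µM single dose; timing: compound-protein-antibody incubation 4 h at 22.5 °C; signal: TR-FRET 671 and 617 nm emission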
TDP2 inh: TDP2 (human) inhibition, absorbance primary screen; hit rate 0.34% among 370,000; recombinant TDP2, T5PNP hydrolysis, p-nitrophenol absorbance 415 nm; O95551; AID 720702; inhibition, % at 12.8 µM;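 active means inhibition above the mean of all tested compounds plus 3 SD, set per campaign, cut at about 25% in these data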
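Assay system: Recombinant human TDP2 | Quantity: 120 nM TDP2 per well | Incubation: 2 h at 37 °C | Signal: Epi absorbance | Evaluation: Percent inhibition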
UHRF1 binding: UHRF1 methyl-DNA binding inhibition; UHRF1 binding to methylated oligo, TR-FRET; AID 687016; hit rate 0.75% among 370,000; Q96T88; inhibition, % at 4.4 µM; in the data active means inhibition above about 21%;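 further: UHRF1 SRA domain binding a hemimethylated CpG hairpin DNA probe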
MBD2 inh: MBD2-methylated oligo binding inhibition; AID 686964; TR-FRET, MBD2 binding to methylated oligonucleotide; inhibition, % at 4.4 µM; hit rate 0.31% among 370,000; in the data active means inhibition above about 13%
Target sequence (Q9UBB5 whole entry, looked up): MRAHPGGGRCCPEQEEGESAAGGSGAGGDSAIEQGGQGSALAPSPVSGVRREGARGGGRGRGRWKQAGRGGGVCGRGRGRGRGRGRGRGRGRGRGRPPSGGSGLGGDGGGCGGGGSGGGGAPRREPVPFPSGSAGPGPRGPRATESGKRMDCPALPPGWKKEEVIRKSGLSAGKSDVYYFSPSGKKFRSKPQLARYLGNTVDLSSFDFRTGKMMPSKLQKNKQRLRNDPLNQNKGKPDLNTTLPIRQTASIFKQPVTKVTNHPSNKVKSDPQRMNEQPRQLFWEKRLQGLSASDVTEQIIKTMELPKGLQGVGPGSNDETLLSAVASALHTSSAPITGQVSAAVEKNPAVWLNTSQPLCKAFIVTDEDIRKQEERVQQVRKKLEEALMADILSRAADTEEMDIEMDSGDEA
LEDGF integ inh: blocks HIV-1 LEDGF/p75-dependent DNA integration; TR-FRET IN-LEDGF/p75 DNA integration, Eu/Cy5; inhibition, % at 3.7 µM; hit rate 0.64% among 370,000; AID 743269;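 active means inhibition above the screen-wide mean plus 3 SD, cut at about 13% in these data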;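 further: signal is the Cy5 over europium emission ratio at 671 and 618 nm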
Hits are given with their value; 0 = inactive; - = no result shown. Most compounds without a hit are left out; they make up all but 1.8% or so of the library.

SMILES | core dimer inh | TDP2 inh | UHRF1 binding | MBD2 inh | LEDGF integ inh
Cc1ccc(NC(=O)CSc2nnc(CSc3nc(C)cc(C)n3)n2Cc2ccco2)c(C)c1 | 0 | 0 | 0 | 0 | 0
C[C@H](CO)N1C[C@H](C)[C@H](CN(C)C(=O)OCc2ccccc2)OCc2cnnn2CCCC1=O | - | 0 | 23.8 | 0 | 0
COc1ccc(C2CC(c3cccs3)=NN2C(=O)CSc2nc(=O)n3ccc(C)cc3n2)cc1 (configuration not stated) | 48 | 0 | 0 | 0 | 0
CC(C)c1csc(CN2CCC(CO)(Cc3cccc(F)c3)CC2)n1 | 0 | 0 | 58.8 | 0 | 0
CCCCn1c(N)c(N(CCC(C)C)C(=O)c2cc(-c3ccco3)nc3ccccc23)c(=O)[nH]c1=O | 48.8 | 0 | 0 | 0 | 0
CN1[C@@H](Cc2ccccc2)COc2cc(N3CCCC3)ccc2S1(=O)=O | - | 0 | 0 | 0 | 0
CCNc1ccccc(C(=O)/C=C/c2ccc3c(c2)OCO3)c1=O | 50.2 | 0 | 0 | 0 | 0
COc1ccc(Cn2cc(COC(=O)Nc3ccc(F)cc3)nn2)cc1 | - | 0 | 0 | 0 | 0
COc1ccc2c(c1)CCCN2C(=O)C1CCCN(S(=O)(=O)c2ccc(Cl)s2)C1 (configuration not stated) | - | 0 | 0 | 0 | 0
CN(CCCOC(=O)c1cc2ccccc2o1)C1CN(Cc2cn(Cc3ccccc3C(F)(F)F)nn2)S(=O)(=O)C1 (configuration not stated) | - | 0 | 0 | 0 | 0
Cc1ccc(C2C(C#N)=C(N)Oc3cc4c(cc32)OCO4)cc1 (configuration not stated) | 0 | 0 | 0 | 0 | 0
CCOc1ccc(CCNC(=O)c2cc3ccsc3n2C)cc1OCC | - | 0 | 0 | 0 | 0
CCN(CC)S(=O)(=O)c1ccc(OC)c(NC(=O)Cc2cccs2)c1 | 50 | 0 | 0 | 0 | 0
CCOC(=O)C1CCCN(C(=O)c2cc(Cl)ccc2Cl)C1 (configuration not stated) | 0 | 0 | 22 | 0 | 0
CCOC(=O)NC(=S)c1ccc[nH]1 | 0 | 0 | 22.5 | 0 | 0
COc1ccc2[nH]c3nc(SC(C)C)nnc3c2c1 | 0 | 0 | 54.2 | 0 | 0
CC(=O)N1CCN(c2ccc(NCc3ccc(Br)o3)cc2)CC1 | - | 0 | 0 | 0 | 28
O=C(Nc1cccc(NC(=O)c2ccccc2Cl)c1)c1ccc(F)cc1 | 0 | 0 | 27 | 0 | 0
O=C(NCCc1ccccc1)OCc1cn(Cc2ccccc2C(F)(F)F)nn1 | - | 0 | 0 | 0 | 0
Cc1ccc(NS(=O)(=O)c2cccs2)nc1 | 0 | 0 | 30 | 0 | 0
COc1ccc(S(=O)(=O)NCc2ccccn2)cc1NC(=O)c1ccc(C)cc1 | 0 | 0 | 0 | 0 | 0
C[C@@H](NC(=O)C[C@H]1CC[C@H]2[C@@H](COc3ccc(NC(=O)Nc4ccccc4)cc3C(=O)N2C)O1)c1ccccc1 | - | 0 | 0 | 0 | 0
Cc1ccc(-c2cc(-c3nnc(SCC(=O)N4c5ccccc5Sc5ccc(Cl)cc54)n3N)[nH]n2)cc1 | - | 0 | 0 | 0 | 0
CCCCCn1c(=O)[nH]c2cc(C(=O)NCc3ccc4c(c3)OCO4)ccc2c1=O | 0 | 0 | 30 | 0 | 0
O=C(CCc1nc(-c2ccccc2F)no1)NCCc1ccc(F)cc1 | - | 0 | 0 | 0 | 0
SMILES | core dimer inh | TDP2 inh | UHRF1 binding | MBD2 inh | LEDGF integ inh
O=S(=O)(c1ccc(Br)cc1Cl)N1CCN(CCO)CC1 | 0 | 0 | 0 | 0 | 0
Cc1ccc(C2CC(c3cccs3)=NN2C(=O)CSc2nc(=O)n3ccc(C)cc3n2)cc1 (configuration not stated) | 61 | 0 | 0 | 0 | 0
COc1ccc(CN(C(=O)c2cc(=O)c3ccccc3o2)C2CCS(=O)(=O)C2)cc1OC (configuration not stated) | 0 | 0 | 22 | 0 | 0
CN(c1ccccc1)c1ccc(/C=C(\CCC(=O)O)c2nc3ccccc3s2)cc1[N+](=O)[O-] | 60.4 | 0 | 0 | 0 | 0
CCOC(=O)C1(Cc2cccc(OC)c2)CCN(C/C=C/c2ccccc2)CC1 | 0 | 0 | 33 | 0 | 0
CC(NC(=O)CCc1nnc(-c2ccc(-c3ccccc3)cc2)o1)c1nc2ccccc2[nH]1 (configuration not stated) | 0 | 0 | 23 | 0 | 0
O=C(O)c1ccc(N/N=C/C=C/c2ccccc2)cc1 | 0 | 0 | 21 | 0 | 0
c1ccc(-n2nnc3ccccc32)cc1 | 0 | 0 | 0 | 0 | 0
CCCC[C@@H]1C(=O)N2N=Cc3cc4ccccc4cc3[C@H]2N2N=Cc3cc4ccccc4cc3[C@@H]12 | - | 0 | 0 | 0 | 0
Cc1cccc(N(C)S(=O)(=O)c2ccc3c(c2)C(C)(C)C(=O)N3C)c1 | 54 | 0 | 0 | 0 | 0
CCC[C@H](/C=C/C(=O)OC(C)(C)C)Sc1ccc(OC)cc1 | - | 0 | 0 | 0 | 0
Nc1nc2ncc(C(=O)c3cc(F)ccc3O)cc2s1 | 0 | 0 | 21.5 | 0 | 0
Cc1ccc(NC(=O)C[n+]2cc(-c3ccc(C)cc3)n3c2CCC3)cc1 | 0 | 0 | 0 | 0 | 0
Cc1ccc(C)c(N2N=C(C(=O)O)CCC2=O)c1 | 0 | 0 | 0 | 0 | 0
CC(=O)c1cc(O)c2ccccc2c1O | 0 | 42 | 0 | 0 | 0
Cc1ccc(-c2c[n+](CC(=O)Nc3ccc(C)cc3C)c3n2CCC3)cc1 | 0 | 0 | 37 | 0 | 0
CCOc1ccc(C(=O)NCC(=O)OCc2c(C)noc2C)cc1 | 0 | 0 | 0 | 0 | 0
CC(=O)Nc1cc(OC(C)=O)c2nonc2c1OC(C)=O | 0 | 98 | 0 | 19 | 39
CCOc1ccc(-n2c(SCC(=O)Nc3ccc(S(=O)(=O)Nc4cc(C)nc(C)n4)cc3)nnc2-c2ccco2)cc1 | - | 0 | 0 | 0 | 0
CC(=O)c1coc2c1cc(O)c1ccccc12 | 0 | 0 | 0 | 0 | 0
COC(=O)[C@]12C[C@H](CC(=O)N3CCCCC3)C(=O)N(CCc3ccc(OC)c(OC)c3)C1=C[C@H](COCc1ccccc1)O[C@@H]2C | - | 0 | 0 | 0 | 0
COC(=O)C1=C(C)N(Cc2ccc(OC)cc2)C(=O)C1 | 0 | 0 | 0 | 0 | 0
O=C(O)c1ccccc1C1Nc2ccccc2C(=O)N1CCCN1CCOCC1 (configuration not stated) | 0 | 0 | 40 | 0 | 0
Cc1nc2cc(C(=O)N3c4ccccc4CC3C)ccc2s1 (configuration not stated) | 0 | 0 | 22 | 0 | 0
O=C(OCc1cn(Cc2ccc(F)cc2)nn1)N1CCOCC1 | - | 0 | 0 | 0 | 0
CCC(=O)N(Cc1cc2cc(OC)ccc2[nH]c1=O)c1ccccc1OC | - | 0 | 0 | 0 | 0
COC(=O)[C@]1(Cc2ccccc2)NC=C(C(=O)c2ccccc2)[C@@H]1c1cccs1 | - | 0 | 0 | 0 | 0
COc1cccc(CC2(CO)CCCN(Cc3ccc(CN4CCCCC4)s3)C2)c1 (configuration not stated) | 0 | 0 | 27 | 0 | 0
Cc1cc(NC(=O)c2cc(-c3ccncc3)nc3c(C)cccc23)no1 | 54 | 0 | 0 | 0 | 0
COc1c(CC=C(C)C)cc(C2CC(=O)c3c(O)cc(O)cc3O2)cc1CC=C(C)C (configuration not stated) | 0 | 0 | 0 | 0 | 0

Screens: PubChem BioAssay, The Scripps Research Institute Molecular Screening Center
